Assays:
[1] = system: Human rhinovirus sp.; test: Effective concentration required for antiviral activity against rhinovirus; assay type: functional, organism-based, Enterovirus
[2] = system: Measles morbillivirus; test: Effective concentration required for antiviral activity against measles virus; assay type: functional, organism-based
[3] = system: Human alphaherpesvirus 1; test: Effective concentration required for 90% of antiviral activity against herpes simplex virus type 1
[4] = system: Respiratory syncytial virus; test: Effective concentration required for antiviral activity against respiratory syncytial virus; assay type: functional, organism-based; conditions: human respiratory syncytial virus
[5] = system: A549; test: Concentration required for cytotoxic activity against human lung carcinoma A-549 cell line using neutral red method; assay type: functional
[6] = system: Huh-7; test: Effective concentration required for 90% reduction in subgenomic hepatitis C virus replicon RNA levels in Huh-7 cells after 96 hr of compound exposure; assay type: functional; conditions: Homo sapiens, Huh-7, 96 h
In short: (§1)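 HCV subgenomic replicon-bearing Huh-7 cells were seeded at 1000 cells/well in 96-well plates, with compound added immediately after seeding, and incubated for 96 h. Total cellular RNA was isolated. Replicon RNA and a ribosomal RNA internal control were amplified by single-step multiplex real-time RT-PCR. HCV RNA was normalized to rRNA by ΔΔCt and calibrated against the no-drug control. Recombinant interferon alpha-2a was the positive control.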

[7] = Concentration required for cytotoxic activity against african green monkey kidney MA-104 cell line was determined using neutral red method; assay type: functional; conditions: Cercopithecidae, MA104
[8] = system: Yellow fever virus; test: Effective concentration required for antiviral activity against yellow fever virus; assay type: functional, organism-based
[9] = system: Human immunodeficiency virus; test: Effective concentration required for antiviral activity against human immunodeficiency virus; assay type: functional, organism-based; conditions: Human immunodeficiency virus 1
[10] = Effective concentration required for antiviral activity against west Nile virus; assay type: functional
[11] = system: Vero; test: Concentration required for cytotoxic activity against african green monkey kidney Vero cell line was determined using neutral red dye; assay type: functional; conditions: Chlorocebus sabaeus
[12] = system: Human alphaherpesvirus 1; test: Effective concentration required for antiviral activity against herpes simplex virus type 1
[13] = Effective concentration required for 90% of antiviral activity against bovine viral diarrhoea virus; assay type: functional, Bovine viral diarrhea virus 1; conditions: Bovine viral diarrhea virus isolates and strains
[14] = system: Huh-7; test: Effective concentration required for reduction in subgenomic hepatitis C virus replicon RNA levels in Huh-7 cells after 96 hr of compound exposure; assay type: functional, cell-based; conditions: Homo sapiens, Huh-7, 96 h; in short: as §1
[15] = system: HepG2; test: Concentration required for cytotoxic activity against human hepatocellular carcinoma HepG2 cell line was determined using MST dye; assay type: functional
In short: (§2)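 Cytotoxicity was read with an MTS-dye cell proliferation assay and expressed as CC50 (µM).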

[16] = system: Huh-7; test: Concentration required for cytotoxic activity against human hepatocellular carcinoma Huh-7 cell line was determined using MST dye; assay type: functional; in short: as §2
[17] = system: Human respirovirus 3; test: Effective concentration required for antiviral activity against Parainfluenza virus; assay type: functional, organism-based
[18] = system: SK-MEL-28; test: Concentration required for cytotoxic activity against human malignant melanoma SK-MEL-28 cell line was determined using MST dye; assay type: functional; in short: as §2
[19] = Concentration required for cytotoxic activity against african green monkey kidney B-SC-1 cell line was determined using neutral red method; assay type: functional; conditions: Cercopithecidae, BSC-1
[20] = system: Vero; test: Concentration required for cytotoxic activity against african green monkey kidney Vero cell line was determined using MST dye; assay type: functional; conditions: Chlorocebus sabaeus; in short: as §2
[21] = Effective concentration required for antiviral activity against bovine viral diarrhoea virus; assay type: functional, Bovine viral diarrhea virus 1
[22] = Effective concentration required for antiviral activity against pinchinde virus; assay type: functional
[23] = system: Influenza B virus; test: Effective concentration required for antiviral activity against Influenza B virus; assay type: functional, organism-based
[24] = system: KB; test: Concentration required for cytotoxic activity against human epidermoid carcinoma of the nasopharynx KB cell line was determined using neutral red method; assay type: functional
[25] = system: Influenza A virus; test: Effective concentration required for antiviral activity against Influenza A virus; assay type: functional, organism-based
[26] = system: CCRF-CEM; test: Concentration required for cytotoxic activity against human T-cell lymphoma CEM cell line was determined using MST dye; assay type: functional; in short: as §2
[27] = system: Hepatitis B virus; test: Effective concentration required for antiviral activity against hepatitis B virus; assay type: functional, organism-based
[28] = system: Human immunodeficiency virus; test: Effective concentration required for 90% of antiviral activity against human immunodeficiency virus; assay type: functional; conditions: Human immunodeficiency virus 1
[29] = system: Hepatitis B virus; test: Effective concentration required for 90% of antiviral activity against hepatitis B virus; assay type: functional
[30] = system: PBMC; test: Concentration required for cytotoxic activity against primary human peripheral blood mononuclear PBM cell line was determined using MST dye; assay type: functional; in short: as §2
[31] = system: unidentified adenovirus; test: Effective concentration required for antiviral activity against adenovirus type 1; assay type: functional, organism-based, Human adenovirus 1
[32] = system: LLC-MK2; test: Concentration required for cytotoxic activity against rhesus monkey kidney LLC-MK2 cell line was determined using neutral red method; assay type: functional, Cercopithecidae; conditions: Macaca mulatta
[33] = system: CV-1; test: Concentration required for cytotoxic activity against african green monkey kidney CV-1 cell line was determined using neutral red method; assay type: functional, Cercopithecidae; conditions: Chlorocebus aethiops
[34] = system: MDCK; test: Concentration required for cytotoxic activity against madin darby canine kidney MDCK cell line was determined using neutral red method; assay type: functional; conditions: Canis lupus familiaris
[35] = Effective concentration required for antiviral activity against punta toro A virus; assay type: functional

Question: What does the source list for `O=c1ccc2nnn3c2n1C1O[C@H](C3)[C@@H](O)[C@H]1O`?
Answer: EC50 [1]: > 100 µM; EC50 [2]: > 100 µM; EC90 [3]: > 100 µM; EC50 [4]: > 100 µM; CC50 [5]: > 100 µM; EC90 [6]: 79.8 µM; CC50 [7]: > 100 µM; EC50 [8]: > 100 µM; EC50 [9]: > 100 µM; EC50 [10]: > 100 µM; CC50 [11]: > 100 µM; EC50 [12]: > 100 µM; EC90 [13]: > 100 µM; EC50 [14]: 19.7 µM; CC50 [15]: 74.4 µM; CC50 [16]: 49.6 µM; EC50 [17]: > 100 µM; CC50 [18]: > 100 µM; CC50 [19]: > 100 µM; CC50 [20]: > 100 µM; EC50 [21]: > 100 µM; EC50 [22]: > 100 µM; EC50 [23]: 28 µM; CC50 [24]: > 100 µM; EC50 [25]: > 100 µM; CC50 [26]: 13.8 µM; EC50 [27]: > 100 µM; EC90 [28]: > 100 µM; EC90 [29]: > 100 µM; CC50 [30]: > 100 µM; EC50 [31]: > 100 µM; CC50 [32]: > 100 µM; CC50 [33]: > 100 µM; CC50 [34]: > 100 µM; EC50 [35]: > 100 µM
